# Assays:
# [1] = system: PSA and FKBP5 gene expression in LNCaP cells; assay: AR-target gene expression; assay type: cell-based; details: 0.1 nM R1881, 24 hours
# LNCaP cells = assay: LNCaP cell proliferation; assay type: cell-based; details: 0.1 nM R1881, 6 days
# AR = details: no reference given; cited from earlier work
# 22RV1 xenograft = 22RV1 xenograft in castrated NSG mice; assay type: in vivo
# [2] = system: FKBP5 expression in 22RV1 cells; assay: AR-V7-dependent FKBP5 expression in 22RV1 cells; assay type: cell-based; details: 22RV1, charcoal stripped serum, 48 hours
# [3] = system: F876L-AR in LNCaP-EnzR cells; assay: PSA expression in enzalutamide-resistant LNCaP-EnzR cells; assay type: cell-based; details: F876L mutant, 0.1 nM R1881
# [4] = system: Pr-3001 patient-derived xenograft; assay: Patient-derived xenograft Pr-3001 in castrated NSG mice; assay type: in vivo; details: over the course of 14 days
# Summary of the method: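 The CRPC patient specimen was collected in RPMI with penicillin/streptomycin and fungizone, minced, digested with collagenase for 2 hours and washed in serum-free medium. It was implanted subcutaneously as 1 mm³ fragments in castrated NSG mice, n=8–10 per group. At 100–200 mm³, mice were randomized to vehicle or test compound, and tumor volume was measured thrice weekly.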
# ER in T47D cells = ER in T47D cells (Homo sapiens, UniProt P03372); assay: ER protein level by Western blot in T47D cells; assay type: cell-based
# Summary of the method: (§1)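 T47D breast cancer cells were plated in growth medium and treated with a range of test compound doses. PR, ER and actin levels were read by Western blot, with actin as the loading control.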
# PR in T47D cells = molecular target: T1, PR in T47D cells (Homo sapiens, UniProt P06401); assay: PR protein level by Western blot in T47D cells; assay type: cell-based
# T1 sequence (P06401 1-933): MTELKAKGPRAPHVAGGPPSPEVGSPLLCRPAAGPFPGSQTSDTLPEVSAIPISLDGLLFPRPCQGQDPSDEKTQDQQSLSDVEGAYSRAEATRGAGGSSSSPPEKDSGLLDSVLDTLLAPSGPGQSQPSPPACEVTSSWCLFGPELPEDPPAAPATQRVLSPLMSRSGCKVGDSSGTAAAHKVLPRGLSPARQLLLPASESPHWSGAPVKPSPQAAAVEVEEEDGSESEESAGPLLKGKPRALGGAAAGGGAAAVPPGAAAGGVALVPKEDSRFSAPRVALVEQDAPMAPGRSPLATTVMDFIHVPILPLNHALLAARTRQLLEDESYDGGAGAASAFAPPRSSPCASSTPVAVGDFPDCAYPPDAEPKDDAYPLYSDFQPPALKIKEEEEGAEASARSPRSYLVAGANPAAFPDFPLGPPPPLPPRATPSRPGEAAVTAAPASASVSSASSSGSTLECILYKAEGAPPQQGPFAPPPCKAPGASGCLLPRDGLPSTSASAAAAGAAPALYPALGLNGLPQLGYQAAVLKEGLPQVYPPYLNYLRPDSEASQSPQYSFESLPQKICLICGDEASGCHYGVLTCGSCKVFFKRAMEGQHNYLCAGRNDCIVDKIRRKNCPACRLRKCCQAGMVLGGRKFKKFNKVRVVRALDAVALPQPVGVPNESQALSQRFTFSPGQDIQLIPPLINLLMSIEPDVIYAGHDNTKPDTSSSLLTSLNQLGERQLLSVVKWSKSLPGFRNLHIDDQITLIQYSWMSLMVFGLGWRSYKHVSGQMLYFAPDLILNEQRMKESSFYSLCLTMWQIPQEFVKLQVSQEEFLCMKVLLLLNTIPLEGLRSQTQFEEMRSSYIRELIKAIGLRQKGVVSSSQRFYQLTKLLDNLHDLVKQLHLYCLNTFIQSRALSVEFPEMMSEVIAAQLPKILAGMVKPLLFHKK
# Summary of the method: as §1
# [5] = molecular target: T2, progesterone receptor (PR) (Homo sapiens, UniProt P06401); assay: PR transactivation in HEK-293 cells; assay type: cell-based; details: HEK-293, progesterone
# T2 sequence (P06401 1-933): T1 sequence (P06401 1-933)
# [6] = molecular target: T3, glucocorticoid receptor (GR) in PC-3 cells (Homo sapiens, UniProt P04150); assay: GR protein level in transiently transfected PC-3 cells; assay type: cell-based; details: transient transfection
# T3 sequence (P04150 1-777): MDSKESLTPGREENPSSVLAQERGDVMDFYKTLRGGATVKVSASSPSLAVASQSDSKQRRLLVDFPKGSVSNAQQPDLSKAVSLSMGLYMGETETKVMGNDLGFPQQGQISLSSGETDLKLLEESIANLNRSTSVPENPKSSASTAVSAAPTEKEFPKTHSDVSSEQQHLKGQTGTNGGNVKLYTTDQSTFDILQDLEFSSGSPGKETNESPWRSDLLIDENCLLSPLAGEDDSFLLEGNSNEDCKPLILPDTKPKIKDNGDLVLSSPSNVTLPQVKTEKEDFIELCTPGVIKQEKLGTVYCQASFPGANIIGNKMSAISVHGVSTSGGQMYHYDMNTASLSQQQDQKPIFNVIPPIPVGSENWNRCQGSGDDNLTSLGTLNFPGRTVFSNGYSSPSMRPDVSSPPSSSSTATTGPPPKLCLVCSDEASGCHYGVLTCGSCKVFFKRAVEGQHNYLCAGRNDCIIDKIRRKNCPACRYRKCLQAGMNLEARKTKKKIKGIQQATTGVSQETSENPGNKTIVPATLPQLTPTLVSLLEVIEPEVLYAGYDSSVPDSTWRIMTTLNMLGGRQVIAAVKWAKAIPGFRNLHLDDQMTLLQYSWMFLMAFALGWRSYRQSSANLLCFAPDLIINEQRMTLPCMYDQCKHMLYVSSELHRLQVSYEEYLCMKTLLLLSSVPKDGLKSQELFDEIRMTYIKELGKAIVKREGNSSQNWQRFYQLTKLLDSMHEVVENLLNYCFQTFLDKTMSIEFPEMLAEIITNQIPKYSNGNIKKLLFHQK
# [7] = system: NDRG1 and MT2A pre-mRNAs in LNCaP cells; assay: Early induction of NDRG1 and MT2A pre-mRNAs in LNCaP cells; assay type: cell-based; details: 10 μM, 0.1 nM R1881
# panel of kinases = assay: Cross-reactivity with a panel of kinases; assay type: biochemical
# AR-FL in AD1 cells = assay: AR full length protein level by Western blot in AD1 cells; assay type: cell-based; details: 24 hours
# Summary of the method: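 AD1 cells expressing full-length AR were kept for 2 days in medium containing charcoal-stripped serum, then treated for 24 hours. Protein was extracted and Western blotted for AR using the N-terminal AR-N20 antibody, with actin as the loading control.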
# [8] = system: AR recruitment to PSA enhancer ARE; assay: ChIP: AR recruitment to the PSA enhancer ARE in LNCaP cells; assay type: cell-based; details: 10 μM pre-treatment 30 minutes, 0.1 nM R1881 2 hours
# ER in T47D cells, sequence (P03372 whole entry): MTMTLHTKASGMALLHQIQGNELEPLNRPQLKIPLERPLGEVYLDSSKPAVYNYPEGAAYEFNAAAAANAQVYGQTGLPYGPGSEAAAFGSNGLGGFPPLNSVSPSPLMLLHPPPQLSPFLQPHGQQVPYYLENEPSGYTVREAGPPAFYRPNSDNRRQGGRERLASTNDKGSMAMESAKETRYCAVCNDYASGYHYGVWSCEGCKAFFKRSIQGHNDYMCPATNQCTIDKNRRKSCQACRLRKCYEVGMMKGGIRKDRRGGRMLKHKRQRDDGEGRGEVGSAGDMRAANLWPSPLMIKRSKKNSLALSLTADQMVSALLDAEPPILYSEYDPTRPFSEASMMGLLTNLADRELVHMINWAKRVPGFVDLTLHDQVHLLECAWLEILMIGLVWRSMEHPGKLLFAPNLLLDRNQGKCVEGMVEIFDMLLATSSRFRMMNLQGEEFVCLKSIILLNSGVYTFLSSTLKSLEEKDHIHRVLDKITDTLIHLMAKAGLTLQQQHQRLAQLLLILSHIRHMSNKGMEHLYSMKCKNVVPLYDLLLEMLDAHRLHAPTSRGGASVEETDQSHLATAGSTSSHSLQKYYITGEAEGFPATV
structure (smiles),measurement,setting,value
C[C@@](O)(Cn1ccc2cc(F)ccc21)C(=O)Nc1ccc(C#N)c(C(F)(F)F)c1 [(R)-UT-155],inhibition of R1881-induced FKBP5 expression,[1],at concentrations comparable to that observed with UT-155
same,inhibition of LNCaP proliferation,LNCaP cells,inhibited the proliferation of LNCaP cells
COc1ccc(/C=C/C(=O)/C=C(O)/C=C/c2ccc(OC)c(OC)c2)cc1OC [ASC-J9],concentrations inducing AR degradation,AR,greater than 10 μM
C[C@](O)(Cn1ccc2cc(F)ccc21)C(=O)Nc1ccc(C#N)c(C(F)(F)F)c1 [UT-155],inhibition of 22RV1 xenograft growth,22RV1 xenograft; 100 mg/kg/day s.c.,53%
same,inhibition of AR-V7-dependent FKBP5 expression,[2],inhibited
same,inhibition of PSA expression in LNCaP-EnzR,[3],inhibited the expression of PSA
same,inhibition of Pr-3001 growth,[4],40–60%
same,effect on ER protein levels,ER in T47D cells,no effect
same,effect on PR protein levels,PR in T47D cells,no effect
same,inhibition of PR transactivation,[5],at concentration comparable to that of the AR
same,effect on GR protein levels,[6],no effect on GR
same,inhibition of R1881-dependent increase in NDRG1 and MT2A pre-mRNAs at 1 and 2 hours,[7],failed to inhibit
same,inhibition of kinase activity,panel of kinases,no significant inhibition
same,effect on AR expression in AD1 cells,AR-FL in AD1 cells,reduces AR expression
same,inhibition of AR recruitment to the ARE on the PSA enhancer,[8],failed to inhibit
"CNC(=O)c1ccc(N2C(=S)N(c3ccc(C#N)c(C(F)(F)F)c3)C(=O)C2(C)C)cc1F [enzalutamide, reference compound]",effect on growth of 22RV1 tumors,22RV1 xenograft; 30 mg/kg/day s.c.,no effect
same,inhibition of AR recruitment to the ARE on the PSA enhancer,[8],inhibited

# Source: publication PMC5890913 (Cancer research, 2017)
